{
  "source": "PubChem BioAssay AID2237",
  "about": "(Johns Hopkins Ion Channel Center, 2010)",
  "note": "About 1,500 (0.48%) of roughly 310,000 compounds were called active.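 Rule for the calls: active = B-score above 5 SD of library B-scores, and initial fluorescence ratio not above library mean plus 5 SD; inactive = the rest.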 For the sample, actives were picked, then their nearest neighbours and some compounds at random.",
  "data": [
    {"target": "Short transient receptor potential channel 4 (Mus musculus) (UniProt Q9QUQ5)", "sequence (Q9QUQ5 whole entry, looked up)": "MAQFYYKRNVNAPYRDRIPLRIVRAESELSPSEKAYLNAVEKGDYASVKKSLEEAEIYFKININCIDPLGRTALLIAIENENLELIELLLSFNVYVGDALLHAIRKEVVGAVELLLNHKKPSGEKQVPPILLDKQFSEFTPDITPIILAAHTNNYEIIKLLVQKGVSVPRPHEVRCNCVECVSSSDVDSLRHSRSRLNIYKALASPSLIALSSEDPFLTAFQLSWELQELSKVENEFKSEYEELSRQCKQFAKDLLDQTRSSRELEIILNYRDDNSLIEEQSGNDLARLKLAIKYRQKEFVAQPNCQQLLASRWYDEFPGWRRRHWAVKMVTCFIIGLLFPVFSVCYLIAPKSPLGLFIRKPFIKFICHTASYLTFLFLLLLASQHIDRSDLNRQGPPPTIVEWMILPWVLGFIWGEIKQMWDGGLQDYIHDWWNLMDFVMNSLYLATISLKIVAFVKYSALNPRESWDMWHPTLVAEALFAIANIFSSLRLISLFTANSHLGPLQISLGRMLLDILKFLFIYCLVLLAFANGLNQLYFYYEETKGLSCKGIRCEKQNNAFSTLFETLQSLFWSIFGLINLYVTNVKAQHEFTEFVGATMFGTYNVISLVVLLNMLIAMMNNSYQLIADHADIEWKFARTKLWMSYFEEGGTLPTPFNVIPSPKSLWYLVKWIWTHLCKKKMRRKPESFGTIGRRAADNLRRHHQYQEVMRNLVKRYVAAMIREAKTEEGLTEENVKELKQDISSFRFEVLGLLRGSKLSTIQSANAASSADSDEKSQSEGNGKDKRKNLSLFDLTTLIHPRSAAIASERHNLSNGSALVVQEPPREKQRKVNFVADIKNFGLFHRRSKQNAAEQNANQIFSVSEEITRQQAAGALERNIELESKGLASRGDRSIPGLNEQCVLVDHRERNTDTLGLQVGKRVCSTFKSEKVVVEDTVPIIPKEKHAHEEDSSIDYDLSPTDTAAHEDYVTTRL", "experiment": "TRPC4 cation channel opening, calcium rise – Fluo4 calcium, HEK293 TRPC4beta/mu-opioid cells, primary screen (AID 2237);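 for B-score: positive B-score marks a calcium rise read as TRPC4 activation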", "conditions": "Fluo4 calcium fluorescence, at 10 µM; hits give high values", "in_short": "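Material: HEK293 stable line with TRPC4beta plus mu-opioid receptor; technique: Fluo4 calcium-sensitive dye fluorescence, kinetic, 1 Hz baseline; timing: Fluo4 dye loading 45 min at room temperature, 110 s recording; controls: assay buffer as low control, maximal DAMGO as high control; read-out: integrated baseline-normalised fluorescence ratio, converted to per-well B score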", "values": [
      {"molecule": "O=C(NNC(=O)C(O)c1ccccc1)NC1CCCCC1", "note": "(centres undefined)", "B-score": "inactive"},
      {"molecule": "CC(NC(=O)C(C)(C)C)C(c1cccs1)N1CCN(Cc2ccccc2)CC1", "note": "(centres undefined)", "B-score": "inactive"},
      {"molecule": "COc1cc(OC)c(-n2cc(-c3ccc(Cl)cc3)[nH]c2=O)cc1Cl", "B-score": "63 (active)"},
      {"molecule": "CN(C)CCCN(C(=O)c1ccc(S(=O)(=O)N2CCCc3ccccc32)cc1)c1nc2ccc(F)cc2s1", "B-score": "197 (active)"},
      {"molecule": "CC(c1cccnc1)N(CCN(C)C)C(=O)Nc1ccc(Cl)c(Cl)c1", "note": "(centres undefined)", "B-score": "62 (active)"},
      {"molecule": "Cc1ccc(C(=O)NNC(=O)C(C)Oc2ccc3ccccc3c2)o1", "note": "(centres undefined)", "B-score": "inactive"},
      {"molecule": "COc1ccc(CNC(=O)c2ccc3oc(C(C)C)nc3c2)cc1", "B-score": "inactive"},
      {"molecule": "COc1cccc(NC(C)=[N+](C)CCNS(=O)(=O)c2ccc(Cl)cc2)c1", "B-score": "inactive"},
      {"molecule": "N[C@@H](Cc1ccccc1)C(=O)N1CCC(C(=O)NCC(=O)Nc2ccc(F)cc2)CC1", "B-score": "inactive"},
      {"molecule": "O=C(NCc1ccccc1)C1=C[C@@H](c2ccccc2)C[C@@H](OCCCCO)O1", "B-score": "inactive"},
      {"molecule": "COc1ccc(C(CNC(=O)c2ccc(S(=O)(=O)Nc3ccccc3F)cc2)N(C)C)cc1", "note": "(centres undefined)", "B-score": "inactive"},
      {"molecule": "CC1(C)CC(N2CCN(C(c3ccccc3)c3ccccc3)CC2)=CC(=[N+]2CCCCC2)C1", "B-score": "inactive"},
      {"molecule": "CC(=O)OC(C)C[N+](C)(C)C", "note": "(centres undefined)", "B-score": "57 (active)"},
      {"molecule": "COc1ccc(N2CCN(C(=O)CCNC(=O)c3ccc(Br)cc3)CC2)cc1", "B-score": "inactive"},
      {"molecule": "Cc1ccc(S(=O)(=O)N(Cc2cc3ccccc3[nH]c2=O)CC2CCCO2)cc1", "note": "(centres undefined)", "B-score": "inactive"},
      {"molecule": "CC1(C)CC(=O)c2ccc(O)cc2O1", "B-score": "inactive"},
      {"molecule": "COCCCNC(=O)CNC(=O)c1nn(-c2ccc(OC)cc2)c(=O)c2ccccc12", "B-score": "inactive"},
      {"molecule": "CCOCCCNC(=O)C(=O)NCCCOCC", "B-score": "inactive"},
      {"molecule": "Oc1c(Cl)cc(Cl)c(Cl)c1Cc1c(O)c(Cl)cc(Cl)c1Cl", "B-score": "53 (active)"},
      {"molecule": "Cc1ccc(CC2CC(=O)N(c3cc(C)ccc3C)C2=O)cc1", "note": "(centres undefined)", "B-score": "inactive"},
      {"molecule": "CCOC(=O)c1cnn(Cc2ccccc2Cl)c1N", "B-score": "inactive"},
      {"molecule": "Cc1onc(-c2c(Cl)cccc2Cl)c1C(=O)NNC(=O)c1c(-c2c(Cl)cccc2Cl)noc1C", "B-score": "inactive"},
      {"molecule": "CC(=O)Nc1nc2ccccc2n1Cc1ccc(C)cc1", "B-score": "inactive"},
      {"molecule": "Cc1cc(C(=O)Nc2ccccc2N2CCOCC2)c2ccccc2n1", "B-score": "inactive"},
      {"molecule": "COc1cc(C(=O)N(C)Cc2cccc(OC)c2OC)ccc1OCC(=O)Nc1cccc(C(F)(F)F)c1", "B-score": "inactive"},
      {"molecule": "CCOC(=O)C1CCCCN1Cc1ccc(OC)c(OC)c1OC", "note": "(centres undefined)", "B-score": "inactive"},
      {"molecule": "COc1ccc(NC(=O)CN(C)C(=O)c2ccc(COc3ccccc3)o2)cc1", "B-score": "inactive"},
      {"molecule": "COc1ccc2c(c1)SC(C)CC2=O", "note": "(centres undefined)", "B-score": "inactive"},
      {"molecule": "CCN(CC)c1ccc(NC(=O)CCc2nnc3ccc(N4CCCCC4)nn23)c(C)c1", "B-score": "inactive"},
      {"molecule": "CN1CCN(C(=O)CCc2ncc(C(F)(F)F)cc2Cl)CC1", "B-score": "inactive"},
      {"molecule": "NS(=O)(=O)c1ccc(CCNc2nc(C(F)(F)F)nc3ccccc23)cc1", "B-score": "inactive"},
      {"molecule": "CCOc1ccc(CC(=O)NC2CCN(Cc3ccccc3)CC2)cc1", "B-score": "inactive"},
      {"molecule": "CCOC(=O)c1cc(C)nc(S(C)(=O)=O)c1C#N", "B-score": "inactive"},
      {"molecule": "CC1(C)CC(CNCCC(c2ccc(F)cc2)c2ccco2)CCO1", "note": "(centres undefined)", "B-score": "inactive"},
      {"molecule": "CC(=O)N1CC2(C)CN(C(C)=O)CC(C)(C1)C2=O", "B-score": "inactive"},
      {"molecule": "COc1ccc(C(CNCC(=O)Nc2ccccc2F)N(C)C)cc1", "note": "(centres undefined)", "B-score": "108 (active)"},
      {"molecule": "CCCCn1c(-c2cccc(C)c2)nc2cc3[nH]c(=O)c(C(C)C)nc3cc21", "B-score": "inactive"},
      {"molecule": "CC1CCCN(CCOCCOc2ccccc2-c2ccccc2)C1", "note": "(centres undefined)", "B-score": "54 (active)"},
      {"molecule": "COc1ccc(-n2ncc3c(N4CCc5ccccc54)ncnc32)cc1", "B-score": "64 (active)"},
      {"molecule": "COc1ccc(-n2ncc3c(SCC(=O)NNC(C)=O)ncnc32)cc1", "B-score": "inactive"},
      {"molecule": "CCc1cccc(C)c1NS(=O)(=O)c1cc(Br)cnc1N", "B-score": "inactive"},
      {"molecule": "COC(=O)CC(=O)N1CCN(c2ccc(Cl)c(Cl)c2)CC1", "B-score": "inactive"},
      {"molecule": "Cc1ccc(C(=O)CCC(=O)N(C)CC(=O)Nc2c(Cl)cccc2Cl)cc1", "B-score": "inactive"},
      {"molecule": "CCOc1ccccc1-c1nc(CN2CCC(C(=O)N3CCOCC3)CC2)c(C)o1", "B-score": "inactive"},
      {"molecule": "COc1cc(CN2CCCC(C(=O)c3ccc(SC)cc3)C2)cc(Cl)c1O", "note": "(centres undefined)", "B-score": "inactive"},
      {"molecule": "Cc1nc(CNS(=O)(=O)c2cccnc2)cs1", "B-score": "inactive"},
      {"molecule": "CCN(CC)c1ccc(NC(=O)C2CCC(CNc3c(N4CCCC4)c(=O)c3=O)CC2)c(C)c1", "note": "(centres undefined)", "B-score": "inactive"},
      {"molecule": "COCCN1C2=C(COC(C)(C)C2)C(=S)NC1c1ccccc1", "note": "(centres undefined)", "B-score": "76 (active)"},
      {"molecule": "CN(Cc1ccco1)S(=O)(=O)c1nnc(NC(=O)c2ccccc2)s1", "B-score": "inactive"},
      {"molecule": "CC(C)N1CCC(NC(=O)Nc2ccccc2)CC1", "B-score": "inactive"},
      {"molecule": "COc1cccc(/C=N/NC(=O)C(=O)N2CCCC2)c1", "B-score": "inactive"},
      {"molecule": "CCOC(=O)c1cc(C#N)c(N2CCCCC2)nc1-c1ccccc1", "B-score": "inactive"},
      {"molecule": "CN(C)CCN(C(=O)C1CCCCC1)c1nc2cc3c(cc2s1)OCO3", "B-score": "66 (active)"},
      {"molecule": "O=C(COc1cc(Cl)c(Cl)cc1Cl)NCCc1ccccn1", "B-score": "85 (active)"},
      {"molecule": "CCCn1c(C2CCCN2c2nc(-c3ccc(OC)cc3)cs2)nc2ccccc21", "note": "(centres undefined)", "B-score": "70 (active)"},
      {"molecule": "NC(=O)c1cc2ccccc2o/c1=N/NC(=O)c1cccc(F)c1", "B-score": "inactive"},
      {"molecule": "COC(=O)N/N=C/c1c[n+]([O-])c2ccccc2[n+]1[O-]", "B-score": "inactive"},
      {"molecule": "COc1ccc(N(CC(=O)N2CCCCCC2)S(=O)(=O)c2ccccc2)cc1", "B-score": "inactive"},
      {"molecule": "O=c1[nH]c(CN2CCN(S(=O)(=O)c3ccc4c(c3)OCCO4)CC2)nc2sc3c(c12)CCCC3", "B-score": "inactive"},
      {"molecule": "CCCCC(=O)NNC(=S)NC(=O)C(c1ccccc1)c1ccccc1", "B-score": "152 (active)"},
      {"molecule": "CCCc1ccc(OCCNC(=O)c2ccco2)cc1", "B-score": "inactive"},
      {"molecule": "Cc1ccc(CN2CCN(c3ccccc3Cl)CC2)o1", "B-score": "inactive"},
      {"molecule": "COn1c(-c2ccc(Cl)cc2Cl)nc2ncccc21", "B-score": "inactive"},
      {"molecule": "COc1ccccc1NC(=O)CC(NCCN(C)C)C(=O)O", "note": "(centres undefined)", "B-score": "inactive"}
    ]}
  ]
}
